Results as given in ChEMBL document CHEMBL1141308, “The ansacarbamitocins: polar ansamitocin derivatives” (J Nat Prod, 2007).
The source made the active and inactive calls. The rule behind the calls is not given here.

Assays:
[1] = Antifungal activity against Septoria nodorum at 25 ug/mL; format: functional
Summary of the method: (§1)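 In vitro antifungal screening assay against the named Septoria species, testing purified compounds at a single concentration of 25 µg/mL.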

[2] = test system: Septoria; test: Antifungal activity against Septoria tritici at 25 ug/mL; format: functional; summary of the method: as §1

Row | SMILES | Activity [1] | Activity [2]
1 | CNC(=O)O[C@H]1CC(=O)N([C@H]2O[C@@H](COC(C)=O)[C@H](OC(N)=O)[C@@H](OC)[C@@H]2O)c2cc(cc(O)c2Cl)C/C(C)=C/C=C/[C@@H](OC)[C@@]2(O)C[C@H](OC(=O)N2)[C@@H](C)[C@H]2O[C@@]12C | inactive | inactive
2 | CNC(=O)O[C@H]1CC(=O)N([C@H]2O[C@@H](COC(C)=O)[C@H](OC(N)=O)[C@@H](O)[C@@H]2O)c2cc(cc(O)c2Cl)C/C(C)=C/C=C/[C@@H](OC)[C@@]2(O)C[C@H](OC(=O)N2)[C@@H](C)/C=C/1C | inactive | inactive
3 | CNC(=O)O[C@H]1CC(=O)N([C@H]2O[C@@H](CO)[C@H](OC(N)=O)[C@@H](O)[C@@H]2O)c2cc(cc(O)c2Cl)C/C(C)=C/C=C/[C@@H](OC)[C@@]2(O)C[C@H](OC(=O)N2)[C@@H](C)[C@H]2O[C@@]12C | inactive | inactive
4 | CNC(=O)O[C@H]1CC(=O)N([C@H]2O[C@@H](CO)[C@H](OC(N)=O)[C@@H](OC)[C@@H]2O)c2cc(cc(O)c2Cl)C/C(C)=C/C=C/[C@@H](OC)[C@@]2(O)C[C@H](OC(=O)N2)[C@@H](C)[C@H]2O[C@@]12C | inactive | inactive
5 | CNC(=O)O[C@H]1CC(=O)N([C@H]2O[C@@H](COC(C)=O)[C@H](OC(N)=O)[C@@H](OC)[C@@H]2O)c2cc(cc(O)c2Cl)C/C(C)=C/C=C/[C@@H](OC)[C@@]2(O)C[C@H](OC(=O)N2)[C@@H](C)/C=C/1C | inactive | inactive
6 | CNC(=O)O[C@H]1CC(=O)N([C@H]2O[C@@H](CO)[C@H](O)[C@@H](O)[C@@H]2O)c2cc(cc(O)c2Cl)C/C(C)=C/C=C/[C@@H](OC)[C@@]2(O)C[C@H](OC(=O)N2)[C@@H](C)[C@H]2O[C@@]12C | inactive | inactive
7 | CNC(=O)O[C@H]1CC(=O)N([C@H]2O[C@@H](COC(C)=O)[C@H](OC(N)=O)[C@@H](O)[C@@H]2O)c2cc(cc(O)c2Cl)C/C(C)=C/C=C/[C@@H](OC)[C@@]2(O)C[C@H](OC(=O)N2)[C@@H](C)[C@H]2O[C@@]12C | inactive | inactive
8 | CNC(=O)O[C@H]1CC(=O)N([C@H]2O[C@@H](CO)[C@H](O)[C@@H](OC)[C@@H]2O)c2cc(cc(O)c2Cl)C/C(C)=C/C=C/[C@@H](OC)[C@@]2(O)C[C@H](OC(=O)N2)[C@@H](C)[C@H]2O[C@@]12C | inactive | inactive
